Results taken from ChEMBL document CHEMBL4823291, “Discovery of 5,6,7,8-tetrahydropyrido[3,4-d]pyrimidine derivatives as novel selective Axl inhibitors” (Bioorg Med Chem Lett, 2021).
pIC50: −log10 of the molar value.

Columns and labels:
[1] = molecular target: T1, Tyrosine-protein kinase receptor UFO (Homo sapiens, UniProt P30530); assay: Inhibition of Axl (unknown origin) by cell free assay
T1 sequence (P30530 whole entry): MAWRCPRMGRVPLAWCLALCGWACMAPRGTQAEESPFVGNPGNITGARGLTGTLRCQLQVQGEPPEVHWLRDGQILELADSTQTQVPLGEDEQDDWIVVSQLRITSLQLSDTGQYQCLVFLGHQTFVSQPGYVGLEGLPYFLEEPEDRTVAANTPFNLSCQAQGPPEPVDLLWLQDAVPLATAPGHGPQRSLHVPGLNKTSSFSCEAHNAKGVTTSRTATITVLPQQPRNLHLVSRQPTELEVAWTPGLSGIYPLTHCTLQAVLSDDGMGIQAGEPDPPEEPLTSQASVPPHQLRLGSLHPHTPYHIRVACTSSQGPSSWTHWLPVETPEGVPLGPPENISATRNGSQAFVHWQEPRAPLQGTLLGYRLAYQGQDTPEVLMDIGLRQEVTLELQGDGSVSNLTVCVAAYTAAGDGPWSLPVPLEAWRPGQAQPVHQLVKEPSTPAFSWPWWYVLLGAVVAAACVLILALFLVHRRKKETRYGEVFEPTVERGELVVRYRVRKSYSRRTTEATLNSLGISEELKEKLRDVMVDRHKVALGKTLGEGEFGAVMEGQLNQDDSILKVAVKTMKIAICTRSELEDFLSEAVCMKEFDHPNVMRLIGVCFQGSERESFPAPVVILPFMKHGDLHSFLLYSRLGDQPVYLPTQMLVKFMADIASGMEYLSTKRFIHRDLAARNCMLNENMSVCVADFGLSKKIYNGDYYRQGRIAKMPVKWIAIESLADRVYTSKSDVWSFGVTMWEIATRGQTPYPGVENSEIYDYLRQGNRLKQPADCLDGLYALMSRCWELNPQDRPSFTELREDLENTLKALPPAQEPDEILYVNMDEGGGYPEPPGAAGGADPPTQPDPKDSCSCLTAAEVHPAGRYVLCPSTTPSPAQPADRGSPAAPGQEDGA

[2] = molecular target: T2, Tyrosine-protein kinase receptor UFO (Mus musculus, UniProt Q00993); assay: Inhibition of Axl in mouse BaF3 cells; assay type: cell-based
T2 sequence (Q00993 whole entry): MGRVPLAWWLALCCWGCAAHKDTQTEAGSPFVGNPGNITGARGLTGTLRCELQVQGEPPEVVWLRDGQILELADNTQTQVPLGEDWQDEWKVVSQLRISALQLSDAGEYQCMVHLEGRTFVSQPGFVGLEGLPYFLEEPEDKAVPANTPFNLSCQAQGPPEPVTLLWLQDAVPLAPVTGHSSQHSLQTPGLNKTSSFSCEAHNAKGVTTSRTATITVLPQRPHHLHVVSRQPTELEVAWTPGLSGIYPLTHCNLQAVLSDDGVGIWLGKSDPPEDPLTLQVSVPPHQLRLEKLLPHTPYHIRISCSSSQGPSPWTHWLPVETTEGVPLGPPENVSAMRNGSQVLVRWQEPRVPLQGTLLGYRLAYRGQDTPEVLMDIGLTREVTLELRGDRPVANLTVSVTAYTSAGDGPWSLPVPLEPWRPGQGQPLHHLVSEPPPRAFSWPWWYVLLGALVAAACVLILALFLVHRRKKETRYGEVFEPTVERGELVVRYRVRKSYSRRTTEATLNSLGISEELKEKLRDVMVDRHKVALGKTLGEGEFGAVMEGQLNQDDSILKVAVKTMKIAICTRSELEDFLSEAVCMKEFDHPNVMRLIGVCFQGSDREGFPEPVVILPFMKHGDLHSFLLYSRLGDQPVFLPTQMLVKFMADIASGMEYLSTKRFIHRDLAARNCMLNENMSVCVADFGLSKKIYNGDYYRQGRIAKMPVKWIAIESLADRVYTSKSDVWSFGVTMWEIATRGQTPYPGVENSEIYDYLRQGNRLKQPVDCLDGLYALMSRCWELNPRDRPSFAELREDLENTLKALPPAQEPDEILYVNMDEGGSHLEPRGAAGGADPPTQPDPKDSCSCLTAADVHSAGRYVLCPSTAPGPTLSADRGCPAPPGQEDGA

[3] = Metabolic stability in human liver microsomes assessed as residual ratio at 0.1 uM for 30 mins; assay type: ADME, Microsome; conditions: read-out: Stabilty
Method in brief: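 Compound incubated at 0.1 µM for 30 min with human or mouse liver microsomes. Residual ratio of parent determined afterwards.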

CYP2C19 = CYP2C19 (Homo sapiens, UniProt P33261); assay: Time dependent inhibition of CYP2C19 in human liver microsomes assessed as enzyme remaining activity using cocktail of probe CYP as substrate at 50 uM; assay type: ADME; conditions: probe cocktail of CYP probe substrates, read-out: Activity
Method in brief: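 Time-dependent CYP inhibition in human liver microsomes, with test compound at 50 µM and a cocktail of probe CYP substrates.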

[4] = Cmax in CAnN.Cg-Foxnlnu/CrlCrlj mouse plasma at 50 mg/kg, po single dose measured up to 24 hrs by liquid chromatography tandem mass spectrometry; assay type: ADME, organism-based; set-up: route oral, dose 50 mg/kg, time <=24
[5] = Tmax in CAnN.Cg-Foxnlnu/CrlCrlj mouse plasma at 25 mg/kg, po single dose measured up to 24 hrs by liquid chromatography tandem mass spectrometry; assay type: ADME, organism-based
[6] = Tmax in CAnN.Cg-Foxnlnu/CrlCrlj mouse plasma at 100 mg/kg, po single dose measured up to 24 hrs by liquid chromatography tandem mass spectrometry; assay type: ADME, organism-based

CYP2C19, sequence (P33261 whole entry): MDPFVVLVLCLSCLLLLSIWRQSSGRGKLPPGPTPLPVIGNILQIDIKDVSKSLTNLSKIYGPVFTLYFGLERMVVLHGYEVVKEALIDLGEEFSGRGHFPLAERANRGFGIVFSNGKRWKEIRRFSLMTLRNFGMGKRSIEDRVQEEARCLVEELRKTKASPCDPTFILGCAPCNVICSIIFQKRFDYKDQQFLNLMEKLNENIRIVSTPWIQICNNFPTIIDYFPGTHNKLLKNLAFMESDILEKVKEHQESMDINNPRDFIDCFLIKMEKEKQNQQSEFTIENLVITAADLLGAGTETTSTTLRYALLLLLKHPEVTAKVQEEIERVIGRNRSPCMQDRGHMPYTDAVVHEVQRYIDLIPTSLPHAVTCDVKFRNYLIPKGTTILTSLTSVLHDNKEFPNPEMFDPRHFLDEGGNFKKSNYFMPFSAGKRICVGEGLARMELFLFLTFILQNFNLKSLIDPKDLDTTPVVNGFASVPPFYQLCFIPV

`Cc1ccc(-n2c(=O)c(C(=O)Nc3ccc(Oc4ncnc5c4CCN(CC4CCN(C)CC4)C5)c(F)c3)cn(C3CCCC3)c2=O)nc1` showed a pIC50 [1] of 8.28, a pIC50 [2] of 7.55 and a remaining at 0.5 h, 0.1 µM [3] of 99%. The activity at 50 µM (CYP2C19) was 89%, the Cmax [4] was 5290 ng/mL and the Tmax [5] was 2 h. It also gave a Tmax [6] of 1 h.
